Counter-ions that a name gives are not always drawn. Like-named read-outs stand apart in the source and are kept apart here.
Assays:
basal hMSCs = assay: qHTS CellTiter-Glo viability assay in 1536-well format, basal hMSCs; assay type: cell-based, human; settings: qHTS CTG, basal vs osteogenesis day 1
How it was run: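 hMSCs were seeded at 500 cells/well directly in basal or osteogenic differentiation medium (osteogenesis day 1 arm) and held 24 h at 37°C/5% CO₂. A LOPAC library was then added at seven concentrations (0.0029–46 μM, 1:5 serial dilutions) for 48 h. ATP was read by CellTiter-Glo luminescence after 30 min at room temperature. IC₅₀ and efficacy came from dose-response curves, with hit cutoffs of efficacy ≥ 50% and IC₅₀ ≤ 20 μM.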

hMSCs = assay: CCK-8 cell viability assay on 96-well plates, basal hMSCs; assay type: cell-based, human; settings: for reduction in toxicity from basal hMSCs to their osteogenic progenies: basal hMSCs vs OD1-OD6; for IC50: read-out: IC50 hMSC
hiPSCs = assay: CCK-8 cell viability assay on 96-well plates, basal hiPSCs; assay type: cell-based, human; settings: for higher sensitivity of hiPSCs compared to basal hMSCs: ratio of IC50, hiPSCs vs basal hMSCs; for IC50: read-out: IC50 hiPSC; for dependency of effects on stages of hepatogenic differentiation of hiPSCs: Phase I-III
hMSC-OD6 = assay: CCK-8 cell viability assay on 96-well plates, hMSCs osteogenesis Day 6; assay type: cell-based; settings: Homo sapiens, read-out: IC50 hMSC-OD6
[1] = test system: hepatic differentiation Phase I cells; assay: CCK-8 cell viability assay, hiPSCs at end of hepatogenic differentiation Phase I; assay type: cell-based; settings: Homo sapiens, HepA, 48 h, read-out: IC50 Hepa Diff Phase I
[2] = test system: hepatic differentiation Phase III cells; assay type: cell-based; settings: Homo sapiens, HepA, 48 h, read-out: IC50 Hepa Diff Phase III
hMSC-OD3 = assay: CCK-8 cell viability assay on 96-well plates, hMSCs osteogenesis Day 3; assay type: cell-based; settings: Homo sapiens, read-out: IC50 hMSC-OD3
hMSC-OD1 = assay: CCK-8 cell viability assay on 96-well plates, hMSCs osteogenesis Day 1; assay type: cell-based; settings: Homo sapiens, read-out: IC50 hMSC-OD1
[3] = test system: hepatic differentiation Phase II cells; assay type: cell-based; settings: Homo sapiens, HepA, 48 h, read-out: IC50 Hepa Diff Phase II
[4] = basal hMSCs, 48-hour treatment, CCK-8, mean ± s.e.m., n=3
[5] = basal hiPSCs, 48-hour treatment, CCK-8, mean ± s.e.m., n=3

| SMILES | toxicity to basal hMSCs versus osteogenic hMSCs in primary screening (basal hMSCs) | reduction in toxicity from basal hMSCs to their osteogenic progenies (hMSCs) | IC50 (hMSCs; [4]) | higher sensitivity of hiPSCs compared to basal hMSCs (hiPSCs) | IC50 (hiPSCs; [5]) | IC50 (hMSC-OD6) | IC50 [1] | IC50 [2] | IC50 (hMSC-OD3) | IC50 (hMSC-OD1) | IC50 (hMSCs; Homo sapiens, 48 h) | IC50 (hiPSCs; Homo sapiens, 48 h) | dependency of effects on stages of hepatogenic differentiation of hiPSCs (hiPSCs) | IC50 [3] | decrease in toxicity from basal to OD6 (hMSCs; hMSCs, basal vs OD6, p<0.001) | differentiation-stage dependency of toxicity on hMSCs (hMSCs; basal hMSCs vs OD1 to OD6) |
| --- | --- | --- | --- | --- | --- | --- | --- | --- | --- | --- | --- | --- | --- | --- | --- | --- |
| CC[n+]1c(/C=C/C=C2/N(C)c3ccccc3C2(C)C)sc2ccccc21.[I-] [AC-93253] | much higher toxicity | 3~4 fold | 3.94 ± 1.18 µM | more than 30 times | 0.09 ± 0.038 µM |  |  |  |  |  |  |  |  |  |  |  |
| C[C@@]12C(=O)OC(=O)[C@]1(C)[C@H]1CC[C@@H]2O1 [Cantharidin, cantharidin] |  | 3~4 fold |  |  |  | 6.17 ± 2.55 µM | 2.7 ± 0.49 µM | 1.12 ± 0.34 µM | 4.95 ± 1.33 µM | 3.98 ± 0.69 µM | 1.54 ± 0.5 µM | 4.36 ± 1.4 µM | not significantly dependent | 2.58 ± 0.28 µM |  |  |
| CC(=O)[C@]1(O)Cc2c(O)c3c(c(O)c2[C@@H](O[C@H]2C[C@H](N)[C@H](O)[C@H](C)O2)C1)C(=O)c1ccccc1C3=O [Idarubicin, idarubicin hydrochloride] |  |  | 0.38 ± 0.074 µM | more than 30 times |  | 10.8 ± 0.43 µM | 0.07 ± 0.003 µM | 4.99 ± 1.38 µM | 7.43 ± 4.56 µM | 2.96 ± 0.22 µM |  | 0.004 ± 0.001 µM | significantly dependent | 1.25 ± 0.23 µM | 28 fold |  |
| O=C1C(SCCO)=C(SCCO)C(=O)c2ccccc21 [NSC 95397] |  |  | 6.55 ± 1.76 µM |  | 6.91 ± 3.01 µM |  |  |  |  |  |  |  |  |  |  | not differentiation-stage dependent |

— paper PMC5756105 (Journal of proteome research, 2017)
